Test results published in ChEMBL document CHEMBL4513216, “Probing the Open Global Health Chemical Diversity Library for Multistage-Active Starting Points for Next-Generation Antimalarials” (ACS Infect Dis, 2020).

Test: Toxicity liver stage against HepG2, at 10uM
Assay type: cell-based
Set-up: test concentration 10 uM, cell line HepG2-A16-CD81EGFP
Conditions: human, HepG2-A16-CD81EGFP cells; read-out: INHIBITION
How it was run: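 Uninfected HepG2-A16-CD81EGFP cells, 3 × 10^3 per well, 1536-well, plated on prespotted compound at 10 μM final, parasite-free screening media added to match infected plates; puromycin 10 μM positive, DMSO 0.5% negative; run in parallel with 48 h PbLuc assay at 37 °C, 5% CO2; viability by CellTiter-Glo luminescence, normalized to controls.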

| Structure (SMILES) | cytotoxicity at 10 µM [%] |
| --- | --- |
| COc1cc(C)ccc1OCC(=O)NS(=O)(=O)c1ccc(Br)s1 | -7.72 |
| O=C(NCCn1nc(C2CCNC2)c2cccnc21)c1ccccn1 (stereo unspecified) | -25.7 |
| Cc1ccc(N2CC[C@H]3CO[C@H](CN(C)Cc4ccco4)[C@H]3C2)nn1 | 8.35 |
| Cc1occc1-c1nc(NC2CCCC2)ncc1-c1ccccn1 | -20.9 |
| Cc1nc(C)c(C(=O)N2CCc3nc4c(C)csc4c(=O)n3CC2)s1 | 4.11 |
| CN(Cc1cc2n(n1)CCCNC2)Cc1n[nH]c2c1CCC2 | 3.04 |
| CCc1nc(C2CCCN2CC(=O)Nc2cc(C)nn2C)no1 (stereo unspecified) | -7.82 |
| COc1ccccc1CNC(C)c1ccc2[nH]c(=O)[nH]c2c1 (stereo unspecified) | -18 |
| Nc1nc(CCC(=O)N2CCOC(CC3CCCCC3)C2)cs1 (stereo unspecified) | -9.18 |
| Cc1nc(C2CN(C)CCO2)cc(N2CCSCC2)n1 (stereo unspecified) | -15.6 |
| CN1CCN(c2ncnc3c2CCN(S(=O)(=O)C2CC2)CC3)CC1 | -112 |
| Cc1ccc(CN2CCc3ncc(CNS(C)(=O)=O)n3CC2)o1 | -9.9 |
| CC(c1ccc(S(C)(=O)=O)cc1)N(C)C(=O)c1ccccc1I (stereo unspecified) | 11.1 |
| O=C(NCCc1ccc(Cl)s1)NCc1nnc2n1CCC2 | -7.15 |
| CN(C)C(=O)N1CCO[C@@H]2CC(COCc3cccnc3)C[C@H]21 (stereo partly specified) | 8.61 |
| C[C@@H]1CN(C(=O)c2ccc(Br)cc2F)CC(C(N)=O)O1 (stereo partly specified) | -2.74 |
| CSCCC(CO)NC(=O)c1sc(-c2ccccc2Cl)nc1C (stereo unspecified) | 1.11 |
| CC(C)c1ccc(C(O)Cn2c(=O)c(C#N)cn(C3CC3)c2=O)cc1 (stereo unspecified) | -11.5 |
| Cc1ccc(-c2nc(CCNC(=O)NC3CCC(O)CC3)co2)cc1 (stereo unspecified) | -2.3 |

| Structure (SMILES) | cytotoxicity at 10 µM [%] |
| --- | --- |
| COc1ncccc1NC(=O)C1CC1 | -19.2 |
| Cc1cccc(CN2CCC3(CC2)CN(c2cnn(C)c2)C(=O)CO3)n1 | 3.94 |
| Cc1nnc(NCC2(c3ccccc3)CC2)c(C#N)c1C | 3.51 |
| Cc1nn(C)c(C)c1-c1ccc(=O)n(C(C)C(=O)NC(C)(C)C)n1 (stereo unspecified) | 5.75 |
| COc1ccc(C(C(=O)O)N2CCCN(C3CCCCC3)CC2)cn1 (stereo unspecified) | 13.3 |
| O=C(O)C1CCN(c2ccc(Sc3ccc(Br)cc3)nn2)CC1 | 9.14 |
| Cc1cccc(N(CCC(N)=O)C(=O)c2cnccn2)c1 | -1.74 |
| CC(C)c1nnc2n1CCN(Cc1nc3c(F)cccc3[nH]1)C2 | -9.14 |
| CS(=O)(=O)NCCNC(=O)c1ccc(OCc2ccccc2)nc1 | 4.43 |
| CC[C@@]1(O)CCN(c2ncc(Cl)cc2F)C[C@H]1O | 2.38 |
| CCSCc1cccc(NCc2cccnc2)c1 | -1.32 |
| CCc1noc(C(C)N2CCNCC2)n1 (stereo unspecified) | -3.46 |
| COC(=O)c1c(C(F)(F)F)cnc(OC)c1Cl | 7.03 |
| CCc1nccn1C1CCCN(C(=O)c2ccc3c(c2)OCO3)C1 (stereo unspecified) | -12.6 |
| Cc1ccsc1[C@@H]1CCN(C(=O)c2ccc(-c3cc[nH]n3)cc2)C[C@H]1O | 4.28 |
| CC(C)c1nc(CNC2CCN(S(C)(=O)=O)CC2)cs1 | -1.53 |
| CN1C(=O)CCC12CCCN(Cc1nccs1)C2 (stereo unspecified) | -68.8 |
| COc1c(-c2ccc(O)cc2)oc2cc(O)cc(O)c2c1=O [ISOKAEMPFERIDE] | 7.8 |
| Cc1cccc(CN2C[C@@H]3CN(C(=O)c4ccnnc4)C[C@@H]3C2=O)c1 | -6.89 |

| Structure (SMILES) | cytotoxicity at 10 µM [%] |
| --- | --- |
| CCCNC(c1cccnc1)c1ccc(F)c(C)c1 (stereo unspecified) | 0.821 |
| C[C@@H]1CN(C2CCN(c3ccccc3F)CC2)CC[C@]1(C)O | -5.32 |
| CCc1cc(N(C)CCc2noc(C)n2)nc(N2CCOCC2)n1 | 4.12 |
| CN1CCCC[C@@H]2[C@H]1[C@@H](c1ccccc1)CCN2C(=O)c1cccnc1 | -21.2 |
| O=C(CN1C[C@@H]2CC[C@H]1CN(Cc1ccccn1)C2)NCc1cccs1 | -24.2 |
| Cn1cc(C(=O)CC2CCCN2C(=O)c2ccc3[nH]ncc3c2)cn1 (stereo unspecified) | -2.53 |
| COc1ccccc1C(=O)N1CC(Cc2nccc3ccn(C)c23)C1 | -0.619 |
| Cc1nc(CCCNC(=O)c2c(F)cc(F)cc2F)n[nH]1 | -4.31 |
| NC(=O)C1CCN(C(=O)CCn2ccc3ccc(F)cc32)CC1 | -6.83 |
| Cc1cc(C)cc(C(=O)NCCS(=O)(=O)N2CCSCC2)c1 | -12.5 |
| Cc1occc1C(=O)Nc1cnn(CCN2CCOCC2)c1 | -10 |
| Cc1nc(C)c(CNCC2CCCn3ccnc32)s1 (stereo unspecified) | -14.6 |
| O=c1[nH]c(-c2ccccn2)nc2c1CCN(Cc1cccc(O)c1)C2 | -17.6 |
| C[C@@H]1CN(CCOCc2ccccc2)CC[C@@]1(O)C1CCC1 | 1.4 |
| CCN(CC)C1CCN(C(=O)NCc2c(C)noc2C)CC1 | -3.71 |
| CCn1cc(-c2nn3c(C(F)(F)F)nnc3s2)c(C)n1 | 13.5 |
| c1ccc2c(N3CCOC(Cn4cccn4)C3)ncnc2c1 (stereo unspecified) | -1.04 |
| CCN(C)C(=O)c1ccnn1-c1ccc2ccccn12 | 6.71 |
